PubChem BioAssay AID588478 (ICCB-Longwood Screening Facility, Harvard Medical School, 2011)
The campaign covered roughly 330,000 compounds. About 1,100 (0.33%) were called active.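 The calls were made as follows: active = mean inhibition over replicate wells above about 20% (limit read from the data); inactive = the rest.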 Many of the other results were omitted from the sample, so actives are more common in it than they were.

What follows are compounds tested against Ubiquitin carboxyl-terminal hydrolase isozyme L5 (Homo sapiens) (UniProt Q9Y5K5) (assay: proteasome-bound UCH37 DUB activity blockers – biochemical, Ub-AMC cleavage, fluorescence, primary screen (AID 588478;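 also: 0% = compound-free wells with enzyme and 100% = wells lacking proteasome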)). Details: purified proteasome/UCH37, Ub-AMC cleavage fluorescence; hits give high values; concentration not given here.
In short: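 Test system – human UCH37 enzyme supplied as purified proteasome complex · Incubation – 30 min preincubation with enzyme, 25 min cleavage at room temperature · Detection – AMC fluorescence from Ub-AMC cleavage, excitation 355 nm, emission 460 nm · Benchmarks – no-proteasome wells (full inhibition) and compound-free wells (no inhibition)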

Chain of Ubiquitin carboxyl-terminal hydrolase isozyme L5 (Homo sapiens) (Q9Y5K5 whole entry, looked up): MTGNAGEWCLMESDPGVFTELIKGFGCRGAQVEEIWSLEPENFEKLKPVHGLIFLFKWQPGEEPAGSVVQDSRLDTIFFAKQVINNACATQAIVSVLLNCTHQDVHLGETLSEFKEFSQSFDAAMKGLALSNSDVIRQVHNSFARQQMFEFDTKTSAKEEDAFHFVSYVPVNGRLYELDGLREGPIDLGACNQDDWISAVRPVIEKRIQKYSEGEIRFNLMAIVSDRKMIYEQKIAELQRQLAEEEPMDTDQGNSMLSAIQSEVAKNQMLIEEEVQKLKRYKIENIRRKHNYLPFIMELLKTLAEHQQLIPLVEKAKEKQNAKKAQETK

Structure (SMILES) | inhibition
CCOC(=O)c1c(C)[nH]c2c1-c1ccccc1C(=O)C2=O | 72.6% (active)
Cc1cc(=O)n2nc(N3CCCC(C(=O)NCCC4=CCCCC4)C3)sc2n1 (stereo not given) | 4.22% (inactive)
CCCOc1ccc(CNC(=O)C2CCN(c3nn4c(=O)cc(C)nc4s3)CC2)cc1 | 1.32% (inactive)
COc1ccc(C(C)=NNC(=O)CN(c2ccc(OC)cc2)S(=O)(=O)c2ccccc2)cc1 | 3.13% (inactive)
CCS(=O)(=O)N1CCCC(C(=O)NCc2ccc(C)cc2)C1 (stereo not given) | 9.8% (inactive)
COC(=O)[C@H](Cc1ccccc1)NC(=O)[C@@H]1C[C@H]1[C@@H](NC(=O)OCc1ccccc1)c1ccccc1 | 1.36% (inactive)
Cc1ccc(C=NN2CCN(Cc3ccccc3)CC2)o1 | 1.82% (inactive)
CCC(=O)Nc1ccc(C(=O)N2CCN(C(=O)c3ccco3)CC2)cc1 | 31.4% (active)
COc1ccc(CCNC(=O)C2CCN(c3nn4c(=O)cc(C)nc4s3)CC2)cc1OC | 27.9% (active)
COC(=O)Cc1cc(=O)[nH]c(N=C(N)Nc2ccc(C)cc2C)n1 | -0.633% (inactive)
CCCn1c(C2CCCN2c2nc(-c3ccc(C)cc3)cs2)nc2cc(Cl)c(N3CCCCC3)cc21 (stereo not given) | 3.86% (inactive)
CCSc1nc(C)nc2c1oc1ccccc12 | 22.4% (active)
COc1ccc2c(c1)c(C(=O)NN=Cc1ccc(Br)cc1)c(C)n2C | 2.61% (inactive)
O=C(OCC(=O)N1CCN(c2ccccc2)CC1)c1ccc([N+](=O)[O-])s1 | 61.3% (active)
COc1nc(N(C)C)nc(N2CC(=O)N(CCNS(=O)(=O)c3ccc(C)cc3)C2=N)n1 | -1.6% (inactive)
O=C(O)c1cc(NN=Cc2ccncc2)ccc1Cl | 14.4% (inactive)
CC(C)(C)OC(=O)CNC(=O)c1[nH]cnc1C(=O)N[C@@H](Cc1ccccc1)C(=O)OCc1ccccc1 | 0.224% (inactive)
CCCOc1ccc(/C(O)=C2/C(=O)C(=O)N(CCN(C)C)C2c2ccc(OC)c(OC)c2)cc1 (stereo not given) | 9.6% (inactive)
CC(=N/N=C1/NC(=O)C(CC(=O)NCc2ccccc2)S1)C(C)C (stereo not given) | 3.63% (inactive)
Cc1cc(C=NO)c(C)n1-c1ccccc1 | -2.23% (inactive)
CC(=O)CC(CC(=O)NC1CCCCC1)c1ccccc1 (stereo not given) | 3.65% (inactive)
Cc1cnc(NC(=O)c2ccccn2)s1 | 2.76% (inactive)
CCOc1cc(C=NO)ccc1OS(=O)(=O)c1ccc(C)cc1 | -0.715% (inactive)
CCC(C)C(C)=NNC(=O)c1ccc(COc2ccc(Cl)c(C)c2)cc1 (stereo not given) | 1.66% (inactive)
COc1ccc(CC(=O)Nc2cccc(C(C)=NNC(=O)c3cccc([N+](=O)[O-])c3)c2)cc1 | 2.24% (inactive)
